KDM4C inh: inhibitors of human demethylase GASC-1 KDM4C; AID 720574; inhibition, % at 12.5 µM; GST-KDM4C 2-372, H3K9me3 peptide, LANCE TR-FRET; 96,000 compounds, 0.15% hits; Q9H3R0;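 active = mean replicate inhibition above about 25%, with at least 55% of replicates also reaching it, limit read from the data, passing the limit was not always enough; inconclusive = only one of those two conditions met; inactive = neither condition met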
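reagent = H3K9me3 peptide substrate, Fe(II), 2-oxoglutarate | system = GST-tagged GASC-1 (JMJD2C) catalytic fragment, aa 2-372 | amount = enzyme final amount 10 nM | read-out = Fall in 671/618 emission ratio as inhibition | medium = HEPES buffer, pH 7.5, plus ascorbate | schedule = 30 min reaction, 60 min detection, RT | measured by = LANCE TR-FRET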
IDH1 R132H inh: inhibitors of human IDH1 R132H | O75874 | IDH1 R132H reductase, diaphorase/resazurin fluorescence, 60 min | inhibition, % at 10 µM | 70,000 compounds, 0.18% hits; in the data active = inhibition above about 34%; inconclusive = no clear call, values can overlap the other calls; inactive = below about 11%;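 note: 0% = DMSO and 100% = no enzyme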
Target sequence (O75874 whole entry R132H): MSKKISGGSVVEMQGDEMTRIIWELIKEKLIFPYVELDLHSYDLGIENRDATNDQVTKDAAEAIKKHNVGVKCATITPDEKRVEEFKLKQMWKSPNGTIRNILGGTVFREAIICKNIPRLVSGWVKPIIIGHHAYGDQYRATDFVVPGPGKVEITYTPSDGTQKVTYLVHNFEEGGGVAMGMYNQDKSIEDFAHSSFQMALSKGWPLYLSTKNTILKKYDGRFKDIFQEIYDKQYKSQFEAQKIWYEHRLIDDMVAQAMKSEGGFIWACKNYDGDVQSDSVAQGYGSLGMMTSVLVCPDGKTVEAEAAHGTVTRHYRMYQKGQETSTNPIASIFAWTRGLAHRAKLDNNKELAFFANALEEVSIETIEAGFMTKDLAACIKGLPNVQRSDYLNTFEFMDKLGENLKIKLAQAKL
The depositor's hits bear a star; u = inconclusive; x = not tested or not shown. Sampled rows, rich in hits. Any-hit rate of the full collection: about 0.22%.

SMILES	KDM4C inh	IDH1 R132H inh
CC(C)CC#Cc1ccc2c(c1)O[C@@H](CN(C)C(=O)c1cccnc1)[C@@H](C)CN([C@@H](C)CO)S2(=O)=O	47*	39*
O=C(CSc1nnc(-c2cccc(Cl)c2)n1-c1ccccc1)Nc1ccccc1	x	0
CCCNC(=O)C[C@H]1C[C@H]2c3cc(N(C)C)ccc3O[C@H]2[C@H](CO)O1	49*	x
COC(=O)c1ccccc1NC(=O)CNC(=O)c1ccccc1F	x	0
C/C=C/c1ccc2c(c1)O[C@@H](CN(C)C(=O)Cc1cccnc1)[C@H](C)CN([C@H](C)CO)S2(=O)=O	1	12
COc1ccc(S(=O)(=O)N(C)CC(=O)Nc2cccc(C(F)(F)F)c2)cc1	x	-1
O=C(Nc1ccc(I)cc1C(=O)NCc1cccnc1)c1ccccc1Cl	x	1
CO[C@H]1CN(C)C(=O)c2ccc(NC(=O)C3CC3)cc2OC[C@H](C)N(C(C)=O)C[C@H]1C	9	0
O=C(Nc1ccc(I)cc1C(=O)NCC1CCCO1)c1cccnc1 (configuration not stated)	x	0
CO[C@@H]1CN(C)C(=O)c2ccc(NC(=O)Nc3c(C)noc3C)cc2OC[C@H](C)N(C)C[C@H]1C	-1	1
COc1ccc(S(=O)(=O)N(C)C[C@H]2OCCCC[C@@H](C)Oc3ccc(NC(=O)CCCN(C)C)cc3C(=O)N([C@H](C)CO)C[C@@H]2C)cc1	13	-3
C[C@H](CO)N1C[C@H](C)[C@@H](CN(C)C(=O)c2ccccc2F)Oc2ncc(C#Cc3ccncc3)cc2C1=O	-2	1
C[C@@H]1CN([C@@H](C)CO)C(=O)Cc2cc(NC(=O)Nc3ccc(F)cc3)ccc2O[C@H]1CN(C)Cc1ccncc1	1	34*
COc1ccc(-c2ccc3n(c2=O)C[C@@H]2[C@@H](CO)[C@H](C(=O)N(C)C)N(CC4CC4)[C@H]32)cc1	28*	x
COCc1cn(CC[C@@H]2CC[C@@H](NC(=O)Nc3ccc(OC)cc3)[C@H](CO)O2)nn1	-1	0
CO[C@H]1CN(C)C(=O)c2ccc(NC(=O)c3cccc(F)c3)cc2OC[C@H](C)N(C)C[C@H]1C	38*	2
COc1ccc(-c2ccc3c(c2)O[C@H](CN(C)C(=O)c2ccccc2F)[C@H](C)CN([C@@H](C)CO)S3(=O)=O)cc1	1	2
CN(C)c1ccc2c(c1)[C@@H]1C[C@@H](CC(=O)N3CCOCC3)O[C@@H](CO)[C@@H]1O2	44*	-17
COCC#Cc1ccc2c(c1)O[C@@H](CN(C)Cc1cccnc1)[C@@H](C)CN([C@@H](C)CO)S2(=O)=O	44*	65*
COc1ccccc1-c1cnc2c(c1)C(=O)N([C@H](C)CO)C[C@H](C)[C@@H](CN(C)C)O2	3	-1
Cc1occc1C(=O)NCCc1ccc(S(N)(=O)=O)cc1	x	0
COc1ccccc1N1CCN(CCC(=O)Nc2ccc(Br)c(C)c2)CC1	x	0
C=CCN1C(=O)[C@]2(O[C@H](CCO)[C@@H]([Si](C)(C)c3ccc(OC)cc3)[C@@H]2C)c2cc(NC(=O)[C@H](C)O)ccc21	x	0
CCCC#Cc1ccc2c(c1)O[C@H](CN(C)Cc1cccnc1)[C@H](C)CN([C@H](C)CO)S2(=O)=O	1	6
C=CCN1C(=O)[C@@]2(O[C@@H](CCn3cc(CCO)nn3)[C@H]([Si](C)(C)c3ccc(OC)cc3)[C@H]2C)c2cc(NC(=O)c3ccc(OC)cc3)ccc21	x	66*
SMILES	KDM4C inh	IDH1 R132H inh
COCc1cn(CC[C@@H]2CC[C@H](NC(=O)CCN3CCCCC3)[C@@H](CO)O2)nn1	67*	68*
COc1ccc(C(=O)CSc2nnc(-c3ccc(OC)c(OC)c3)n2-c2ccc(C)cc2)cc1	x	1
COc1ccc(-c2ccc3n(c2=O)C[C@@H]2[C@@H](CO)[C@H](C(=O)N(C)C)N(CC4CCCC4)[C@H]32)cc1	9	x
COc1ccccc1S(=O)(=O)N(C)C[C@H]1Oc2cc(/C=C/c3ccccc3)ccc2S(=O)(=O)N([C@H](C)CO)C[C@@H]1C	38*	0
C[C@@H]1CN([C@@H](C)CO)S(=O)(=O)c2ccc(C3=CCCCC3)cc2O[C@@H]1CN(C)Cc1cccnc1	0	38*
CC(C)NC(=O)Nc1ccc2c(c1)CC(=O)N([C@H](C)CO)C[C@H](C)[C@@H](CN(C)Cc1ccncc1)O2	0	13
C[C@@H]1CN([C@@H](C)CO)S(=O)(=O)c2ccc(C3=CCCCC3)cc2O[C@H]1CN(C)C(=O)Cc1ccncc1	-1	58*
COCCNC(=O)C[C@H]1C[C@H]2c3cc(NC(=O)c4ccc5c(c4)OCO5)ccc3O[C@H]2[C@@H](CO)O1	54*	16
CN1C(=O)c2cc(NC(=O)C3CC3)ccc2OC[C@@H]2O[C@@H](CC(=O)O)CC[C@@H]21	1	x
COc1c2c(c(O)c3c(=O)c4c(OC)c(O)ccc4oc13)C1CCCC(C)(O2)O1 (configuration not stated)	x	1
COc1ccc(-c2ccc3c(c2)O[C@H](CN(C)C(C)=O)[C@@H](C)CN([C@@H](C)CO)S3(=O)=O)cc1	9	0
COC(=O)CCCCCCC(=O)N/N=C/c1cc(OC)ccc1O	x	0
COc1ccccc1S(=O)(=O)N(C)C[C@H]1Oc2cc(/C=C/c3ccccc3)ccc2S(=O)(=O)N([C@H](C)CO)C[C@H]1C	-1	-2
O=C(O)C[C@@H]1C[C@H]2c3cc(NC(=O)Nc4ccccc4F)ccc3O[C@H]2[C@H](CO)O1	3	-2
C[C@H]1CN([C@@H](C)CO)C(=O)Cc2cc(NC(=O)C3CCCCC3)ccc2O[C@H]1CN(C)Cc1ccncc1	1	2
COc1ccc(S(=O)(=O)N(C)CC(=O)Nc2ccc(Br)cc2F)cc1OC	x	1
CCCCN1C(=O)C(O)(CC(=O)c2ccco2)c2ccccc21 (configuration not stated)	x	1
Cc1cccc(-c2nnc(SCC(=O)Nc3cc([N+](=O)[O-])ccc3C)o2)c1	x	0
CC(=O)N(C)C[C@@H]1Oc2cc(Br)ccc2S(=O)(=O)N([C@@H](C)CO)C[C@@H]1C	42*	19
O=C(C1CCOCC1)N1C[C@@H]2[C@H](c3ccccc31)[C@H](CO)N2C(=O)Cc1ccccc1	-3	x
O=C(C1CCOCC1)N1C[C@H]2[C@@H](c3ccccc31)[C@H](CO)N2C(=O)Cc1ccccc1	29*	x
COCc1cn(CC[C@H]2CC[C@H](NC(=O)Nc3ccc(OC)cc3)[C@H](CO)O2)nn1	89*	89*
C[C@H](O)C#Cc1ccc2c(c1)O[C@H](CN(C)Cc1cncnc1)[C@@H](C)CN([C@@H](C)CO)S2(=O)=O	7	-2
O=S(=O)(Nc1ncccn1)c1ccc(NS(=O)(=O)c2cc(Cl)ccc2Cl)cc1	x	0
COc1ccc(C#Cc2cnc3c(c2)C(=O)N([C@H](C)CO)C[C@@H](C)[C@@H](CN(C)C)O3)cc1	-1	0
SMILES	KDM4C inh	IDH1 R132H inh
CCn1c(SCC(=O)N2c3ccccc3Sc3ccccc32)nnc1-c1cc(OC)cc(OC)c1	x	0
CN(C)c1ccc2c(c1)[C@H]1C[C@H](CC(=O)NCc3ccc(-c4ccccc4)cc3)O[C@@H](CO)[C@H]1O2	4	-1
CCCN1[C@@H]2c3cccc(=O)n3C[C@@H]2[C@@H](CO)[C@@H]1C(=O)N[C@@H](C)c1ccccc1	19	x
Cc1cc(C)c(NC(=O)CSc2nc(-c3ccccc3)c(-c3ccccc3)[nH]2)c(C)c1	x	0
COc1ccc(S(=O)(=O)Nc2ccc3c(c2)[C@H]2C[C@@H](CC(=O)NCC4CC4)O[C@@H](CO)[C@H]2O3)cc1	0	0
NC(=O)CSc1nc(N)c(-c2ccccc2)c(=O)[nH]1	x	0
Cc1nnc(SCC(=O)Nc2ccc(I)cc2C)s1	x	0

Compound activity: PubChem BioAssay, Broad Institute
